Assays:
[1] = molecular target: T1, cGMP-specific 3',5'-cyclic phosphodiesterase (Homo sapiens, UniProt O76074); assay: Inhibition of PDE5
[2] = tested on: Phosphodiesterase 6 (Bos taurus); assay: Inhibition of PDE6 at 2 uM
[3] = molecular target: T1, cGMP-specific 3',5'-cyclic phosphodiesterase; assay: Inhibition of PDE5 at 2 uM
In short: (§1)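 PDE5 enzyme preparation was stored frozen at -80 °C with 1 g/L bovine serum albumin until use. […] Activity is reported as percent inhibition at the single test concentration indicated.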

Homo sapiens = organism: Homo sapiens; assay: Selectivity for PDE5 over PDE6
[4] = molecular target: Phosphodiesterase 6 (Bos taurus); assay: Inhibition of PDE6
[5] = molecular target: T1, cGMP-specific 3',5'-cyclic phosphodiesterase; assay: Inhibition of PDE5 at 0.2 uM; in short: as §1
[6] = tested on: Phosphodiesterase 6 (Bos taurus); assay: Inhibition of PDE6 at 0.2 uM

`Cc1nn(Cc2ccncc2)c(=O)c2nc(C)n3nc(-c4ccccc4)cc3c12` gave an IC50 [1] of 240 nM and an inhibition [2] of 39.4%.
`Cc1nn(C(C)C)c(=O)c2nc(C)n3nc(-c4ccccc4)cc3c12` was tested, and the inhibition [3] was 44.7% and the inhibition [2] was 1.2%.
With `Cc1nn(CCC2CCNCC2)c(=O)c2nc(C)n3nc(-c4ccccc4)cc3c12` the inhibition [3] was 67.7% and the inhibition [2] was 26.6%.
In the case of `CCCn1nc(C)c2c(nc(C)n3nc(-c4ccccc4)cc23)c1=O`, the inhibition [3] is reported as 44.9% and the inhibition [2] is reported as 6.9%.
In the case of `CCCc1nc2c(=O)n(Cc3ccccc3)nc(C)c2c2cc(-c3ccccc3)nn12`, the Selectivity ratio (Homo sapiens) is reported as 15, the IC50 [1] is reported as 40 nM and the IC50 [4] is reported as 0.61 µM.
Compound `Cc1nc2c(=O)n(Cc3ccccc3)nc(C3CCCC3)c2c2cc(-c3ccccc3)nn12` has an inhibition [3] of 14.3% and an inhibition [2] of 12.3%.
`Cc1nn(Cc2ccc3c(c2)OCO3)c(=O)c2nc(C)n3nc(-c4ccccc4)cc3c12` showed an IC50 [1] of 390 nM and an inhibition [2] of 7%.
`COc1cccc(Cn2nc(C)c3c(nc(C)n4nc(-c5ccccc5)cc34)c2=O)c1` showed a Selectivity ratio (Homo sapiens) greater than 20, an IC50 [1] of 100 nM and an inhibition [2] of 3.8%.
Compound `Cc1nn(Cc2ccccc2)c(=O)c2ncn3nc(-c4ccccc4)cc3c12` has an IC50 [1] of 180 nM and an IC50 [4] of 0.86 µM.
`Cc1nn(Cc2ccccc2)c(=O)c2nc(C)n3nc(-c4ccc(S(C)(=O)=O)cc4)cc3c12` was tested, and the inhibition [3] was 3.8% and the inhibition [2] was 2.8%.
`Cc1nn(Cc2ccccc2)c(=O)c2nc(C)n3nc(-c4ccccc4)cc3c12` was tested, and the inhibition [2] was 25%.
`Cc1nn(Cc2ccccc2)c(=O)c2nc(C)n3nc(-c4ccoc4)cc3c12` gave an IC50 [1] of 50 nM and an IC50 [4] of 0.33 µM.
Compound `COC(=O)CCc1nc2c(=O)n(Cc3ccccc3)nc(C)c2c2cc(-c3ccccc3)nn12` has an IC50 [1] of 79 nM and an inhibition [2] of 16.9%.
With `C#CCn1nc(C)c2c(nc(C)n3nc(-c4ccccc4)cc23)c1=O` the inhibition [5] was 19.7% and the inhibition [6] was 0.3%.
Compound `Cc1nnc(NCc2ccccc2)c2nc(C)n3nc(-c4ccccc4)cc3c12` has an inhibition [3] of 52.4%.
With `CCOCc1nn(Cc2ccccc2)c(=O)c2nc(C)n3nc(-c4ccccc4)cc3c12` the IC50 [1] was 71 nM and the IC50 [4] was 0.33 µM.
In the case of `CCCCn1nc(C)c2c(nc(C)n3nc(-c4ccccc4)cc23)c1=O`, the inhibition [3] is reported as 54.6% and the inhibition [2] is reported as 32.5%.
Compound `CCc1nn(Cc2ccccc2)c(=O)c2nc(C)n3nc(-c4ccccc4)cc3c12` has an IC50 [1] of 220 nM and an inhibition [2] of 21.8%.
Work on `Cc1nn(Cc2ccccc2)c(=O)c2nc(C)n3nc(-c4cccnc4)cc3c12` yielded an IC50 [1] of 470 nM and an IC50 [4] of 0.28 µM.
`Cc1nc2c(=O)n(Cc3ccccc3)nc(C(C)C)c2c2cc(-c3ccccc3)nn12` was tested, and the IC50 [1] was 100 nM and the inhibition [2] was 59.8%.
`COC(=O)CCCCc1nc2c(=O)n(Cc3ccccc3)nc(C)c2c2cc(-c3ccccc3)nn12` gave an IC50 [1] of 95 nM and an inhibition [2] of 1.1%.
`Cc1nc2c(=O)n(Cc3ccccc3)nc(CN3CCN(C)CC3)c2c2cc(-c3ccccc3)nn12` showed an inhibition [5] of 23% and an inhibition [6] of 30%.
Work on `Cc1nn(Cc2ccccc2)c(=O)c2nc(C)n3nc(-c4ccc(F)cc4)cc3c12` yielded an inhibition [3] of 38.8% and an inhibition [2] of 4.5%.
Work on `CCn1nc(C)c2c(nc(C)n3nc(-c4ccccc4)cc23)c1=O` yielded an inhibition [3] of 49.3% and an inhibition [6] of 53.4%.
With `CC(=O)CCc1nc2c(=O)n(Cc3ccccc3)nc(C)c2c2cc(-c3ccccc3)nn12` the Selectivity ratio (Homo sapiens) was greater than 240, the IC50 [1] was 8.3 nM and the inhibition [2] was 22.8%.
`Cc1nn(CC(=O)O)c(=O)c2nc(C)n3nc(-c4ccccc4)cc3c12` showed an inhibition [5] of 7.6% and an inhibition [6] of 11.2%.
Work on `Cc1nnc(NCc2ccc3c(c2)OCO3)c2nc(C)n3nc(-c4ccccc4)cc3c12` yielded an inhibition [3] of 56.8%.
`Cc1nn(Cc2ccccc2)c(=O)c2nc(C)n3nc(-c4ccc(Cl)cc4)cc3c12` showed an IC50 [1] of 370 nM and an IC50 [4] of 4.7 µM.
Compound `Cc1nn(Cc2ccccc2)c(=O)c2nc(C)n3nc(-c4ccsc4)cc3c12` has a Selectivity ratio (Homo sapiens) of 16, an IC50 [1] of 140 nM and an IC50 [4] of 2.2 µM.
